pIC50: −log10 of the molar value. Activity calls are given as the source filed them. The calls are words filed in the database; no cut-off is given here.
How the values were obtained:
[1] = molecular target: T1, Tyrosine-protein phosphatase non-receptor type 1 (Homo sapiens) (UniProt P18031); assay: Inhibition of human N-terminal His6-tagged PTP1B catalytic domain (1 to 298 residues) expressed in Escherichia coli strain Rosetta2 (DE3) up to 500 uM using pNPP as substrate preincubated for 10 mins followed by substrate addition and measured after 10 mins by […]
T1 sequence (whole entry): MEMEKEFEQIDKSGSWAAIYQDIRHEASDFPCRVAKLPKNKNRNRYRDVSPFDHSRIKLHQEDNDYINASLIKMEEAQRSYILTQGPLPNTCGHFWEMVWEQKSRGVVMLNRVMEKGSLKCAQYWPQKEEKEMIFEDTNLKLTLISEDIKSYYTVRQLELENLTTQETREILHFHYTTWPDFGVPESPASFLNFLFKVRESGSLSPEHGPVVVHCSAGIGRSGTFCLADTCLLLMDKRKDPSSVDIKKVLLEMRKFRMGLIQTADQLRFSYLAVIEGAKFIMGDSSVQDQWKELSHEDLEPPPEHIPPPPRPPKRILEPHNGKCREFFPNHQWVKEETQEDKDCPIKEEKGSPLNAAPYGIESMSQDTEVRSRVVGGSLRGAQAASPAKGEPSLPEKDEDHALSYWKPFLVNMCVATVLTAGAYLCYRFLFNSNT

[2] = molecular target: T1, Tyrosine-protein phosphatase non-receptor type 1 (Homo sapiens); assay: Non competitive inhibition of human N-terminal His6-tagged PTP1B catalytic domain (1 to 393 residues) expressed in Escherichia coli strain Rosetta2 (DE3) using DiFMUP as substrate preincubated for 10 mins followed by substrate addition and measured after 10 mins by Michaelis-Menten plot analysis
[3] = molecular target: T1, Tyrosine-protein phosphatase non-receptor type 1 (Homo sapiens); assay: Reversible inhibition of human N-terminal His6-tagged PTP1B catalytic domain (1 to 298 residues) expressed in Escherichia coli strain Rosetta2 (DE3) at 10 times IC50 using DiFMUP as substrate preincubated for 30 mins followed by 100 fold compound dilution and substrate addition measured for 60 mins fluorescence assay
[4] = molecular target: T1, Tyrosine-protein phosphatase non-receptor type 1 (Homo sapiens); assay: Inhibition of human N-terminal His6-tagged PTP1B catalytic domain (1 to 393 residues) expressed in Escherichia coli strain Rosetta2 (DE3) using DiFMUP as substrate preincubated for 10 mins followed by substrate addition and measured after 10 mins in presence of 0.1 mg/ml BSA by fluorescence assay
In short: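 DiFMUP IC50 assay (1 nM enzyme, 10 min preincubation, substrate at Km, 37 °C, ex 358/em 455 nm), repeated as an aggregation check under three altered conditions: 10-fold enzyme (10 nM), 0.05% Tween 20, or 0.1 mg/mL BSA in buffer.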

[5] = molecular target: T2, Tyrosine-protein phosphatase non-receptor type 1 (Homo sapiens, UniProt P18031); assay: Inhibition of human N-terminal His6-tagged PTP1B catalytic domain (1 to 298 residues) expressed in Escherichia coli strain Rosetta2 (DE3) using DiFMUP as substrate preincubated for 10 mins followed by substrate addition and measured after 10 mins by fluorescence assay
T2 sequence (P18031 whole entry): T1 sequence (whole entry)
In short: (§1)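 Tag-cleaved, SEC-purified enzyme at 1 nM, preincubated 10 min with compound at 15 concentrations from 0–500 μM (5% DMSO final) in 25 mM Bis-Tris propane pH 7.5, 50 mM NaCl, 2 mM EDTA. DiFMUP added at each construct's Km (10, 7, 10, 9 μM for PTP1B1−298, PTP1B1−393, TCPTP1−296, TCPTP1−336). Read ex 358/em 455 nm continuously 10 min at 37 °C; triplicate; log(inhibitor)-response fit.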

[6] = system: Mus musculus; assay: Antiobesity activity in high fat diet-induced obese Ptpn1fl/fl null C57BL/6 mouse treated with rAAV-CMV-Cre-GFP for deletion of PTP1B assessed as reduction in body weight at 100 ug/kg, ip for 10 consecutive days; assay type: functional, organism-based
In short: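 Male Ptpn1fl/fl, Ptpn2fl/fl or double-floxed mice: chow 8 weeks, then high-fat diet (45% energy from fat) 12 weeks. Bilateral intra-ARC stereotaxic injection of rAAV-CMV-Cre-GFP or rAAV-CMV-GFP, 100 nL/side. After 2 weeks recovery, vehicle or 100 μg/kg ip daily at 6 pm for 10 days; body weight tracked; two-way repeated-measures ANOVA with Tukey test; means ± SEM.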

[7] = molecular target: T1, Tyrosine-protein phosphatase non-receptor type 1 (Homo sapiens); assay: Non-competitive inhibition of human N-terminal His6-tagged PTP1B catalytic domain (1 to 393 residues) expressed in Escherichia coli strain Rosetta2 (DE3) at 500 uM in presence of 4'-aminoxanilic acid by STD-NMR spectroscopic method
[8] = molecular target: T3, Tyrosine-protein phosphatase non-receptor type 2 (Homo sapiens, UniProt P17706); assay: Inhibition of human N-terminal His6-tagged TCPTP catalytic domain (1 to 296 residues) expressed in Escherichia coli strain Rosetta2 (DE3) using DiFMUP as substrate preincubated for 10 mins followed by substrate addition and measured after 10 mins by fluorescence assay; in short: as §1
T3 sequence (P17706 whole entry): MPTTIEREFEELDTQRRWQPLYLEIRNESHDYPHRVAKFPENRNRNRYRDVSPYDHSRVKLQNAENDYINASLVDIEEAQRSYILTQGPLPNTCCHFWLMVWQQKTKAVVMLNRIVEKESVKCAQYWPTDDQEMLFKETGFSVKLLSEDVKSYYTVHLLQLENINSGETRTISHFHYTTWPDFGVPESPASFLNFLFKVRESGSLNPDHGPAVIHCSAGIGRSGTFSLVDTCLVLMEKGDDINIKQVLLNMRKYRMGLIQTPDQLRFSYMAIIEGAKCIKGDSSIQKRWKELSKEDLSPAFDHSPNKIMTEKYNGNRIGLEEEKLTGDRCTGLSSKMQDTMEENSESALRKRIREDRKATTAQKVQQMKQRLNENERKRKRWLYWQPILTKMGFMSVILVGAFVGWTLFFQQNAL

## CC1=C(O)C(=O)C=C2C1=CC=C1[C@@]2(C)CC[C@@]2(C)[C@@H]3C[C@](C)(C(=O)O)CC[C@]3(C)CC[C@]12C [CELASTROL]
[1]
  inhibition: Active
[2]
  inhibition: Active
[3]
  inhibition: Active
[4]
  inhibition: Active
[5]
  pIC50: 5.32
[6]
  Activity: inactive
[7]
  inhibition: Active
[8]
  pIC50: 4.64
